Reference: ChEMBL document CHEMBL1138555, “N-acylated and N,N'-diacylated imidazolidine-2-thione derivatives and N,N'-diacylated tetrahydropyrimidine-2(1H)-thione analogues: synthesis and antiproliferative activity” (Eur J Med Chem, 2009)

Assays:
[1] = system: NCI-H460; test: Growth inhibition of human NCI-H460 cells after 48 hrs by sulforhodamine B assay; type: functional; conditions: NCI-H460, 48 h
Procedure, shortened: (§1)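 NCI screen panel. Five 10-fold concentrations from 10^-4 to 10^-8 M. Exposure for the last 48 h of a 72 h incubation. Growth estimated by sulforhodamine B protein assay. GI50 is the concentration giving 50% growth inhibition. Where that level was not reached or was exceeded, the value is given as above or below the highest or lowest concentration tested.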

[2] = system: MDA-MB-435; test: Growth inhibition of human MDA-MB-435 cells after 48 hrs by sulforhodamine B assay; type: functional; conditions: MDA-MB-435, 48 h; procedure, shortened: as §1
[3] = system: HL-60(TB); test: Growth inhibition of human HL-60(TB) cells after 48 hrs by sulforhodamine B assay; type: functional; conditions: HL-60, 48 h
Procedure, shortened: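 NCI 60-cell-line screen protocol: cells exposed to compound at five 10-fold dilutions from 10^-4 to 10^-8 M for the last 48 h of a 72 h incubation. Sulforhodamine B protein assay estimated viability/growth. GI50 (50% growth inhibition) derived; where not reached or exceeded, reported as greater or less than the highest or lowest concentration tested.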

[4] = system: OVCAR-8; test: Growth inhibition of human OVCAR8 cells after 48 hrs by sulforhodamine B assay; type: functional; conditions: OVCAR-8, 48 h; procedure, shortened: as §1
[5] = system: Malme-3M; test: Growth inhibition of human MALME-3M cells after 48 hrs by sulforhodamine B assay; type: functional; procedure, shortened: as §1
[6] = system: KM12; test: Growth inhibition of human KM12 cells after 48 hrs by sulforhodamine B assay; type: functional; conditions: KM12, 48 h; procedure, shortened: as §1
[7] = system: RXF 393; test: Growth inhibition of human RXF393 cells after 48 hrs by sulforhodamine B assay; type: functional; conditions: RXF 393, 48 h; procedure, shortened: as §1
[8] = system: SF-295; test: Growth inhibition of human SF295 cells after 48 hrs by sulforhodamine B assay; type: functional; conditions: SF-295, 48 h; procedure, shortened: as §1
[9] = system: NCI-H322M; test: Growth inhibition of human NCI-H322M cells after 48 hrs by sulforhodamine B assay; type: functional; procedure, shortened: as §1
[10] = system: M14; test: Growth inhibition of human M14 cells after 48 hrs by sulforhodamine B assay; type: functional; conditions: M14, 48 h; procedure, shortened: as §1
[11] = system: LOX IMVI; test: Growth inhibition of human LOXIMVI cells after 48 hrs by sulforhodamine B assay; type: functional; procedure, shortened: as §1
[12] = system: MDA-MB-231; test: Growth inhibition of human MDA-MB-231 cells after 48 hrs by sulforhodamine B assay; type: functional; conditions: MDA-MB-231, 48 h; procedure, shortened: as §1
[13] = system: 786-0; test: Growth inhibition of human 786-0 cells after 48 hrs by sulforhodamine B assay; type: functional; conditions: 786-0, 48 h; procedure, shortened: as §1
[14] = system: CAKI-1; test: Growth inhibition of human Caki1 cells after 48 hrs by sulforhodamine B assay; type: functional; conditions: CAKI-1, 48 h; procedure, shortened: as §1
[15] = system: UACC-257; test: Growth inhibition of human UACC257 cells after 48 hrs by sulforhodamine B assay; type: functional; conditions: UACC-257, 48 h
Procedure, shortened: (§2)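 NCI in vitro panel screen. Compounds tested at five 10-fold dilutions, 10^-4 to 10^-8 M. Cells in 96-well plates were exposed for the last 48 h of a 72 h incubation. Viability/growth was read by sulforhodamine B protein assay. GI50 is the concentration giving 50% growth inhibition. Values beyond the tested range are reported as greater or less than the maximum or minimum concentration.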

[16] = system: A549; test: Growth inhibition of human A549 cells after 48 hrs by sulforhodamine B assay; type: functional; conditions: A549, 48 h; procedure, shortened: as §1
[17] = system: BT-549; test: Growth inhibition of human BT549 cells after 48 hrs by sulforhodamine B assay; type: functional; conditions: BT-549, 48 h; procedure, shortened: as §1
[18] = system: HOP-92; test: Growth inhibition of human HOP92 cells after 48 hrs by sulforhodamine B assay; type: functional; conditions: HOP-92, 48 h; procedure, shortened: as §1
[19] = system: HT-29; test: Growth inhibition of human HT-29 cells after 48 hrs by sulforhodamine B assay; type: functional; conditions: HT-29, 48 h; procedure, shortened: as §1
[20] = system: SNB-75; test: Growth inhibition of human SNB75 cells after 48 hrs by sulforhodamine B assay; type: functional; conditions: SNB-75, 48 h; procedure, shortened: as §2
[21] = system: U-251; test: Growth inhibition of human U251 cells after 48 hrs by sulforhodamine B assay; type: functional; conditions: U-251, 48 h; procedure, shortened: as §2
[22] = system: MT4; test: Antiproliferative activity against human MT4 cells assessed as reduction of growth by MTT assay; type: functional, cell-based
Procedure, shortened: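 MT-4 lymphoblastoid T cells (ATCC) in RPMI 1640 with 10% FCS, penicillin/streptomycin, checked for mycoplasma. 1 × 10⁴ mock-infected cells per well with serial dilutions from a 100 mM DMSO stock. Incubated 4 days at 37 °C, viable cells counted by MTT. IC50 versus untreated controls by linear regression. Mean of three separate experiments.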

[23] = Growth inhibition of human […] cells after 48 hrs by sulforhodamine B assay; type: functional; procedure, shortened: as §1
[24] = system: SNB-19; test: Growth inhibition of human SNB19 cells after 48 hrs by sulforhodamine B assay; type: functional; conditions: SNB-19, 48 h; procedure, shortened: as §2
[25] = system: TK-10; test: Growth inhibition of human TK10 cells after 48 hrs by sulforhodamine B assay; type: functional; conditions: TK-10, 48 h; procedure, shortened: as §2
[26] = system: SR; test: Growth inhibition of human SR cells after 48 hrs by sulforhodamine B assay; type: functional; procedure, shortened: as §2
[27] = system: SF-268; test: Growth inhibition of human SF268 cells after 48 hrs by sulforhodamine B assay; type: functional; conditions: SF-268, 48 h; procedure, shortened: as §1
[28] = system: HCT-15; test: Growth inhibition of human HCT15 cells after 48 hrs by sulforhodamine B assay; type: functional; conditions: HCT-15, 48 h; procedure, shortened: as §1
[29] = system: SK-OV-3; test: Growth inhibition of human SKOV3 cells after 48 hrs by sulforhodamine B assay; type: functional; conditions: SK-OV-3, 48 h; procedure, shortened: as §1
[30] = system: OVCAR-3; test: Growth inhibition of human OVCAR-3 cells after 48 hrs by sulforhodamine B assay; type: functional; conditions: OVCAR-3, 48 h; procedure, shortened: as §1
[31] = system: UACC-62; test: Growth inhibition of human UACC62 cells after 48 hrs by sulforhodamine B assay; type: functional; conditions: UACC-62, 48 h; procedure, shortened: as §2
[32] = system: SK-MEL-28; test: Growth inhibition of human SK-MEL-28 cells after 48 hrs by sulforhodamine B assay; type: functional; conditions: SK-MEL-28, 48 h; procedure, shortened: as §1
[33] = system: T47D; test: Growth inhibition of human T47D cells after 48 hrs by sulforhodamine B assay; type: functional; procedure, shortened: as §2
[34] = system: IGROV-1; test: Growth inhibition of human IGROV1 cells after 48 hrs by sulforhodamine B assay; type: functional; conditions: IGROV-1, 48 h; procedure, shortened: as §1
[35] = system: SN12C; test: Growth inhibition of human SN12C cells after 48 hrs by sulforhodamine B assay; type: functional; procedure, shortened: as §2
[36] = system: EKVX; test: Growth inhibition of human EKVX cells after 48 hrs by sulforhodamine B assay; type: functional; procedure, shortened: as §1
[37] = system: HOP-62; test: Growth inhibition of human HOP62 cells after 48 hrs by sulforhodamine B assay; type: functional; conditions: HOP-62, 48 h; procedure, shortened: as §1
[38] = system: K562; test: Growth inhibition of human K562 cells after 48 hrs by sulforhodamine B assay; type: functional; conditions: K562, 48 h; procedure, shortened: as §1
[39] = system: OVCAR-4; test: Growth inhibition of human OVCAR4 cells after 48 hrs by sulforhodamine B assay; type: functional; conditions: OVCAR-4, 48 h; procedure, shortened: as §1
[40] = system: SK-MEL-5; test: Growth inhibition of human SK-MEL-5 cells after 48 hrs by sulforhodamine B assay; type: functional; conditions: SK-MEL-5, 48 h; procedure, shortened: as §1
[41] = system: NCI-H23; test: Growth inhibition of human NCI-H23 cells after 48 hrs by sulforhodamine B assay; type: functional; conditions: NCI-H23, 48 h; procedure, shortened: as §1
[42] = system: SW-620; test: Growth inhibition of human SW620 cells after 48 hrs by sulforhodamine B assay; type: functional; conditions: SW-620, 48 h; procedure, shortened: as §2
[43] = system: ACHN; test: Growth inhibition of human ACHN cells after 48 hrs by sulforhodamine B assay; type: functional; procedure, shortened: as §1
[44] = system: UO-31; test: Growth inhibition of human UO31 cells after 48 hrs by sulforhodamine B assay; type: functional; conditions: UO-31, 48 h; procedure, shortened: as §2
[45] = system: PC-3; test: Growth inhibition of human PC3 cells after 48 hrs by sulforhodamine B assay; type: functional; conditions: PC-3, 48 h; procedure, shortened: as §1
[46] = system: COLO 205; test: Growth inhibition of human COLO205 cells after 48 hrs by sulforhodamine B assay; type: functional; conditions: COLO 205, 48 h; procedure, shortened: as §1
[47] = system: NCI/ADR-RES; test: Growth inhibition of human NCI/ADR-RES cells after 48 hrs by sulforhodamine B assay; type: functional; procedure, shortened: as §1
[48] = system: SK-MEL-2; test: Growth inhibition of human SK-MEL-2 cells after 48 hrs by sulforhodamine B assay; type: functional; conditions: SK-MEL-2, 48 h; procedure, shortened: as §1
[49] = system: MOLT-4; test: Growth inhibition of human MOLT4 cells after 48 hrs by sulforhodamine B assay; type: functional; conditions: MOLT-4, 48 h; procedure, shortened: as §1
[50] = system: HCT-116; test: Growth inhibition of human HCT116 cells after 48 hrs by sulforhodamine B assay; type: functional; conditions: HCT-116, 48 h; procedure, shortened: as §1

## CC(=O)C(=CN1CCN(C(=O)c2ccco2)C1=S)C(C)=O
[1]
  GI50: 1.5 µM
[2]
  GI50: 12.6 µM
[3]
  GI50: 5.8 µM
[4]
  GI50: 8.2 µM
[5]
  GI50: 20.7 µM
[6]
  GI50: 2.8 µM
[7]
  GI50: 1.8 µM
[8]
  GI50: 21.7 µM
[9]
  GI50: 4.7 µM
[10]
  GI50: 4 µM
[11]
  GI50: 2.1 µM
[12]
  GI50: 2.6 µM
[13]
  GI50: 5.3 µM
[14]
  GI50: 5.2 µM
[15]
  GI50: 2.5 µM
[16]
  GI50: 11.2 µM
[17]
  GI50: 14 µM
[18]
  GI50: 11.7 µM
[19]
  GI50: 17.1 µM
[20]
  GI50: 9 µM
[21]
  GI50: 4.8 µM
[22]
  IC50: 4 µM
[23]
  GI50: 2.7 µM
[24]
  GI50: 30.1 µM
[25]
  GI50: 4.2 µM
[26]
  GI50: 2.3 µM
[27]
  GI50: 2.6 µM
[28]
  GI50: 2.2 µM
[29]
  GI50: 20 µM
[30]
  GI50: 11.4 µM
[31]
  GI50: 5.5 µM
[32]
  GI50: 3.9 µM
[33]
  GI50: 3.7 µM
[34]
  GI50: 3.6 µM
[35]
  GI50: 2.6 µM
[36]
  GI50: 11.2 µM
[37]
  GI50: 22 µM
[38]
  GI50: 38.4 µM
[39]
  GI50: 10.6 µM
[40]
  GI50: 16.6 µM
[41]
  GI50: 16.4 µM
[42]
  GI50: 14.6 µM
[43]
  GI50: 2.9 µM
[44]
  GI50: 2.9 µM
[45]
  GI50: 4.8 µM
[46]
  GI50: 23.4 µM
[47]
  GI50: 23.2 µM
[48]
  GI50: 3.3 µM
[49]
  GI50: 8.2 µM
[50]
  GI50: 4.1 µM
